# Tests used:
# [1] = Cytotoxicity against African green monkey Vero cells measured by MTT assay; type: toxicity, cell-based; details: African green monkey (Chlorocebus sabaeus)
# Method in brief: (§1)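 Vero, HepG2 and mouse J774A.1 cells grown in RPMI 1640 with 10% FBS. MTT read-out in 96-well format.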
# [2] = Selectivity index, Ratio of IC50 for Vero cells over MIC for Mycobacterium tuberculosis H37Rv; type: toxicity; details: monkey
# [3] = tested on: Mycobacterium tuberculosis; assay: Antimycobacterial activity against Mycobacterium tuberculosis H37Rv measured by MABA assay; type: functional
# Method in brief: (§2)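 Microplate Alamar Blue assay against replicating M. tuberculosis H37Rv or clinical isolates. MIC is the lowest concentration giving ≥90% reduction in fluorescence relative to the mean of replicate bacterium-only controls.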
# [4] = tested on: Mycobacterium tuberculosis; assay: Antimycobacterial activity against Mycobacterium tuberculosis 14862 clinical isolate measured by MABA assay; type: functional; method in brief: as §2
# [5] = Metabolic stability in mouse hepatocytes assessed as half-life at 1 uM measured by LC-MS/MS analysis; type: ADME, cell-based, Hepatocyte
# Method in brief: (§3)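 Compound at 1 µM with hepatocytes at 1 million cells/mL final; human hepatocytes are mixed donor, mouse are male. Incubated at 37 °C in CO2 at ~100 rpm. Sampled at 0, 15, 30, 60, 90 and 120 min, quenched in ice-cold ACN/MeOH with internal standard. Parent remaining measured by LC-MS/MS.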
# [6] = tested on: Mycobacterium tuberculosis; assay: Antimycobacterial activity against Mycobacterium tuberculosis 13946 clinical isolate measured by MABA assay; type: functional; method in brief: as §2
# [7] = Metabolic stability in human hepatocytes assessed as compound remaining at 1 uM measured by LC-MS/MS analysis; type: ADME, cell-based, Hepatocyte; details: read-out: Stability; method in brief: as §3
# [8] = Cytotoxicity against human HepG2 cells measured by MTT assay; type: toxicity, cell-based; method in brief: as §1
# [9] = Metabolic stability in mouse hepatocytes assessed as compound remaining at 1 uM measured by LC-MS/MS analysis; type: ADME, cell-based, Hepatocyte; details: read-out: Stability; method in brief: as §3
# [10] = Metabolic stability in human hepatocytes assessed as half-life at 1 uM measured by LC-MS/MS analysis; type: ADME, cell-based, Hepatocyte; method in brief: as §3
# [11] = Cytotoxicity against mouse J774.A1 cells measured by MTT assay; type: toxicity, cell-based; method in brief: as §1
# [12] = biological target: Voltage-gated inwardly rectifying potassium channel KCNH2 (Homo sapiens, UniProt Q12809); assay: Inhibition of hERG; type: toxicity
# Chain of Voltage-gated inwardly rectifying potassium channel KCNH2 (Q12809 whole entry): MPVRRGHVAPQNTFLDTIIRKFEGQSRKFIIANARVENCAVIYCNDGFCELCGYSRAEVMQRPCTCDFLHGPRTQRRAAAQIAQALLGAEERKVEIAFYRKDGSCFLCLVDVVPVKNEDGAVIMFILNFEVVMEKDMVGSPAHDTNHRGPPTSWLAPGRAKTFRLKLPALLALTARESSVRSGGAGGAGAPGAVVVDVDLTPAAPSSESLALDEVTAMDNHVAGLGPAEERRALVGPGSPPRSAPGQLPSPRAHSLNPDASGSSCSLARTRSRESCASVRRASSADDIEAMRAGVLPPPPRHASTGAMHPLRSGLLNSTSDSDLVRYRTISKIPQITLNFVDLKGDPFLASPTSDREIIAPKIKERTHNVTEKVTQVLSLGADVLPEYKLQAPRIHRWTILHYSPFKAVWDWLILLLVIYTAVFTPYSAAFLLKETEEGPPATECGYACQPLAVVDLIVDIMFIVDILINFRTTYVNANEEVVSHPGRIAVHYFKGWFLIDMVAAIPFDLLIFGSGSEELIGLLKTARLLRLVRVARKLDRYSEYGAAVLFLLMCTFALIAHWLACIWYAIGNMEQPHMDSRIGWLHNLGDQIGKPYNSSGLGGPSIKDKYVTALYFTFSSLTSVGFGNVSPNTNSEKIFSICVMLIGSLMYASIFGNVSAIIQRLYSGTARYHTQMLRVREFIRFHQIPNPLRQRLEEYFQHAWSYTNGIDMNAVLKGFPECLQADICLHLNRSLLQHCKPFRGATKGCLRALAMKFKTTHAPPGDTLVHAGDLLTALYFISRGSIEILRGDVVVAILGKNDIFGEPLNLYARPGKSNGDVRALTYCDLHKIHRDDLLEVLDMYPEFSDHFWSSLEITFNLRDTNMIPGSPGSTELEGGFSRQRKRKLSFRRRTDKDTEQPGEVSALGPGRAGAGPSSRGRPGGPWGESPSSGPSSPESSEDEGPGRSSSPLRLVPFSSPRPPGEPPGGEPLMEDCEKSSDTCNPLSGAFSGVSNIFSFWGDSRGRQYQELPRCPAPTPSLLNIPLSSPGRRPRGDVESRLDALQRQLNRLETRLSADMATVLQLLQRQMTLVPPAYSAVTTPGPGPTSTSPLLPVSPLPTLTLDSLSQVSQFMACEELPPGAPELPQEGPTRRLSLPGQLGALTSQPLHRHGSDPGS
# Method in brief: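 Electrophysiological recording of hERG current at 30, 10, 3.0, 1.0 and 0.3 µM, run in duplicate for IC50.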
# [13] = biological target: T1, Decaprenylphosphoryl-beta-D-ribose oxidase (Mycobacterium tuberculosis (strain ATCC 25618 / H37Rv), UniProt P9WJF1); assay: Inhibition of recombinant Mycobacterium tuberculosis DprE1 measured by resazurin dye based assay
# T1 sequence (P9WJF1 whole entry): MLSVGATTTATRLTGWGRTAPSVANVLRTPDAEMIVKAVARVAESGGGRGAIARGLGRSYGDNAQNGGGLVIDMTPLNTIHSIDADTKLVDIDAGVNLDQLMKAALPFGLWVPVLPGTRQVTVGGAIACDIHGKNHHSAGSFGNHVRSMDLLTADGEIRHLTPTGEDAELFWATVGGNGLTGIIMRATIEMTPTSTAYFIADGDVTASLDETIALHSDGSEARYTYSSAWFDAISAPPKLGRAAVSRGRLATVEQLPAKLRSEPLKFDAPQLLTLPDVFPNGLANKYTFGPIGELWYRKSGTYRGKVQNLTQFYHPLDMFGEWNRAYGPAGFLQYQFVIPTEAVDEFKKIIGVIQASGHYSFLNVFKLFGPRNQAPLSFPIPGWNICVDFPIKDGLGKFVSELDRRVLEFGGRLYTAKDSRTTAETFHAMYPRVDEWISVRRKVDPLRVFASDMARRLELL
# Method in brief: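 Resazurin-coupled fluorescence assay at 30 °C. Buffer: 50 mM HEPES pH 7.5, 100 mM NaCl, 1.5% DMSO, 100 µM Tween-20, 50 µM resazurin, 2 µM FAD. DprE1 at 1 µM with 1 mM FPR across inhibitor concentrations. Resorufin read at ex 530/em 595 nm. IC50 from initial velocities plotted against inhibitor concentration.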
# [14] = tested on: J774.A1; assay: Antimycobacterial activity against Mycobacterium tuberculosis H37Rv infected in mouse J774.A1 cells assessed as change in log10 CFU at 5 ug/ml; type: functional; details: dose 5 µg/ml
# Method in brief: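 Mouse J774A.1 macrophages infected with M. tuberculosis H37Rv, test compound at final 10 or 5 µg/mL. Read-out is intracellular log10 CFU; Δlog10 CFU = untreated minus treated. Triplicates in at least three separate experiments.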
SMILES,IC50 [1] [µg/mL],selectivity ratio [2],MIC [3] [µg/mL],also measured
COC(=O)NC(=O)c1ccsc1NC(=O)c1ccc(C(=O)N2CCCCC2)cc1,> 64,> 337,0.19,–
CCOC(=O)NC(=O)c1ccsc1NC(=O)c1ccc(S(=O)(=O)N2CCCCC2)cc1,18.6,619,0.03,MIC [4]: < 0.016 µg/mL; half-life at 1 µM [5]: 50.6 min; MIC [6]: < 0.016 µg/mL; remaining at 1 µM [7]: 49.8%; IC50 [8]: 38.8 µg/mL; remaining at 1 µM [9]: 66.3%; half-life at 1 µM [10]: 29.9 min; IC50 [11]: 34.3 µg/mL
CCOC(=O)NC(=O)c1ccsc1NC(=O)c1ccc(S(=O)(=O)Nc2ccc(OC)cc2)cc1,–,–,3.64,–
CCCOC(=O)NC(=O)c1ccsc1NC(=O)c1ccc(S(=O)(=O)N2CCCCC2)cc1,56.6,1110,0.051,–
COC(=O)NC(=O)c1ccsc1NC(=O)c1ccc(S(=O)(=O)N2CCCC2)cc1,39.4,395,0.1,–
COC(=O)NC(=O)c1ccsc1NC(=O)c1ccc(S(=O)(=O)N2CCC(=O)CC2)cc1,–,–,3.52,–
CC(C)OC(=O)NC(=O)c1ccsc1NC(=O)c1ccc(S(=O)(=O)N2CCOCC2)cc1,13.1,29,0.45,–
COC(=O)NC(=O)c1ccsc1NC(=O)c1ccc(S(=O)(=O)N2CCC(c3ccccc3)CC2)cc1,–,–,> 32,–
O=C(NC(=O)c1ccsc1NC(=O)c1ccc(S(=O)(=O)N2CCOCC2)cc1)OCC(F)(F)F,–,–,30.4,–
COC(=O)NC(=O)c1ccsc1NC(=O)c1ccc(S(=O)(=O)N2CCC2)cc1,17.5,134,0.13,–
CCN(C)S(=O)(=O)c1ccc(C(=O)Nc2sccc2C(=O)NC(=O)OC)cc1,10.4,21,0.49,–
COC(=O)NC(=O)c1ccsc1NC(=O)c1ccc(S(=O)(=O)NC23CC4CC(CC(C4)C2)C3)cc1,–,–,1.96,–
CCOC(=O)NC(=O)c1ccsc1NC(=O)c1ccc(S(=O)(=O)Nc2ccc(F)cc2)cc1,20.5,21,0.98,–
O=C(Nc1sccc1C(=O)Nc1ccccn1)c1ccc(S(=O)(=O)N2CCCCC2)cc1,–,–,29.6,–
COC(=O)NC(=O)c1ccsc1NC(=O)c1ccc(S(=O)(=O)N2CCCCC2)cc1,3.62,15,0.24,IC50 [12]: 3300 nM; MIC [4]: 0.51 µg/mL; half-life at 1 µM [5]: 14 min; MIC [6]: 0.48 µg/mL; IC50 [13]: 221 nM; remaining at 1 µM [7]: 1%; IC50 [8]: 36.8 µg/mL; remaining at 1 µM [9]: 22.7%; half-life at 1 µM [10]: 4.6 min; IC50 [11]: 36.9 µg/mL
CCOC(=O)NC(=O)c1ccsc1NC(=O)c1ccc(S(=O)(=O)N2CCC(OC)CC2)cc1,21,701,0.03,–
CCOC(=O)NC(=O)c1ccsc1NC(=O)c1ccc(S(=O)(=O)Nc2ccccc2)cc1,14.5,21,0.7,–
CCOC(=O)NC(=O)c1ccsc1NC(=O)c1ccc(S(=O)(=O)Nc2ccc(C)cc2)cc1,–,–,3.56,–
CCOC(=O)NC(=O)c1ccsc1NC(=O)c1ccc(S(=O)(=O)Nc2ccccn2)cc1,–,–,1.55,–
CCOC(=O)NC(=O)c1ccsc1NC(=O)c1ccc(S(=O)(=O)Nc2ccc(Br)cc2)cc1,–,–,2.79,–

SMILES,IC50 [1] [µg/mL],selectivity ratio [2],MIC [3] [µg/mL],also measured
Cc1ccnc(NC(=O)c2ccsc2NC(=O)c2ccc(S(=O)(=O)N3CCOCC3)cc2)n1,42.7,49,0.87,–
COC(=O)NC(=O)c1ccsc1NC(=O)c1ccc(S(=O)(=O)N2CCC(O)CC2)cc1,–,–,3.67,–
COC(=O)NC(=O)c1ccsc1NC(=O)c1ccc(S(=O)(=O)NC2CCCCC2)cc1,> 64,> 70,0.92,–
CCOC(=O)NC(=O)c1ccsc1NC(=O)c1ccc(S(=O)(=O)Nc2cccc(F)c2)cc1,–,–,1.14,–
Cc1ccnc(NC(=O)c2ccsc2NC(=O)c2ccc(S(=O)(=O)N3CCCCC3)cc2)n1,32.8,137,0.24,IC50 [12]: 1700 nM; half-life at 1 µM [5]: 7.9 min; remaining at 1 µM [7]: 41.2%; remaining at 1 µM [9]: 7.3%; half-life at 1 µM [10]: 23.4 min
COC(=O)NC(=O)c1ccsc1NC(=O)c1ccc(S(=O)(=O)N(C)C)cc1,16.2,14,1.19,–
CCOC(=O)NC(=O)c1ccsc1NC(=O)c1ccc(S(=O)(=O)Nc2ccc(OC(F)(F)F)cc2)cc1,–,–,26.3,–
CCCOC(=O)NC(=O)c1ccsc1NC(=O)c1ccc(S(=O)(=O)N2CCOCC2)cc1,–,–,2.45,–
CCOC(=O)NC(=O)c1ccsc1NC(=O)c1ccc(S(=O)(=O)Nc2ccc([N+](=O)[O-])cc2)cc1,–,–,3.61,–
CCOC(=O)NC(=O)c1ccsc1NC(=O)c1ccc(S(=O)(=O)N2CCCCCC2)cc1,3.42,143,0.024,–
COC(=O)NC(=O)c1ccsc1NC(=O)c1ccc(S(=O)(=O)N2CCCCCC2)cc1,9.13,42,0.22,–
COC(=O)NC(=O)c1ccsc1NC(=O)c1ccc(S(=O)(=O)N2CCC(C)CC2)cc1,9.13,40,0.23,–
COC(=O)NC(=O)c1ccsc1NC(=O)c1ccc(S(=O)(=O)N2CCC(OC)CC2)cc1,18,601,0.03,IC50 [12]: 8900 nM; MIC [4]: 0.44 µg/mL; MIC [6]: 0.25 µg/mL; IC50 [8]: 46.1 µg/mL; IC50 [11]: 54.9 µg/mL
CCCCNS(=O)(=O)c1ccc(C(=O)Nc2sccc2C(=O)NC(=O)OC)cc1,29.5,105,0.28,–
CCOC(=O)NC(=O)c1ccsc1NC(=O)c1ccc(S(=O)(=O)Nc2nccs2)cc1,–,–,7.64,–
CCOC(=O)NC(=O)c1ccsc1NC(=O)c1ccc(S(=O)(=O)N2CCC2)cc1,> 64,> 1310,0.049,MIC [4]: 0.062 µg/mL; MIC [6]: 0.06 µg/mL
O=C(NC(=O)c1ccsc1NC(=O)c1ccc(S(=O)(=O)N2CCCCC2)cc1)OCC(F)(F)F,–,–,29.7,–
C[C@H]1COc2c(N3CCN(C)CC3)c(F)cc3c(=O)c(C(=O)O)cn1c23.C[C@H]1COc2c(N3CCN(C)CC3)c(F)cc3c(=O)c(C(=O)O)cn1c23.O [LEVOFLOXACIN],–,–,0.33,MIC [4]: 1.87 µg/mL; MIC [6]: 1.94 µg/mL
CO[C@H]1/C=C/O[C@@]2(C)Oc3c(C)c(O)c4c(O)c(c(/C=N/N5CCN(C)CC5)c(O)c4c3C2=O)NC(=O)/C(C)=C\C=C\[C@H](C)[C@H](O)[C@@H](C)[C@@H](O)[C@@H](C)[C@H](OC(C)=O)[C@@H]1C [RIFAMPIN],–,–,0.015,MIC [4]: 9.24 µg/mL; MIC [6]: > 10 µg/mL; Activity [14]: 1.03 deltalog10CFU
CN[C@@H]1[C@H](O[C@H]2[C@H](O[C@H]3[C@H](O)[C@@H](O)[C@H](N=C(N)N)[C@@H](O)[C@@H]3N=C(N)N)O[C@@H](C)[C@]2(O)C=O)O[C@@H](CO)[C@H](O)[C@H]1O [STREPTOMYCIN],–,–,0.49,MIC [4]: > 2 µg/mL; MIC [6]: > 2 µg/mL

# Source: ChEMBL document CHEMBL5154717, “Identification of thiophene-benzenesulfonamide derivatives for the treatment of multidrug-resistant tuberculosis” (Eur J Med Chem, 2022)
